# Source: PubChem
# This is a sample that favours compounds with a hit; in the whole collection about 3.3% have one here.
# ABCB6 inh MLPCN: ABCB6 transporter inhibitors, primary screen, K562-ABCB6 cells, flow cytometry, MLPCN library; fluorescence ratio to DMSO, % at 10 µM; K562-ABCB6 porphyrin accumulation, 1 h; hits give low values; ATP-binding cassette sub-family B member 6 (Homo sapiens), Q9NP58; 360,000 tested, 0.19% active;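 active = fluorescence ratio to DMSO below 75%, the collection mean minus 3 SD; inconclusive = too few cells collected in the well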;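 note: signal is porphyrin accumulated inside mitochondria; 100% equals median channel fluorescence of DMSO control wells; lower ratio means ABCB6 inhibition with less porphyrin fluorescence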
# Myeloid diff MLP: induction of myeloid progenitor differentiation, primary screen, cell-based, flow cytometry, MLPCN library; ER-HoxA9 myeloid progenitors, lysozyme-GFP differentiation; calls only at 10 µM; 360,000 tested, 1% active; AID 624256, 2012;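 active = normalized GFP-positive differentiation at or above the plate's own cutoff, the solvent-only control mean plus 3 SD; inconclusive = no clear call, values can overlap the other calls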;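 note: cells exposed to compound for four days before flow analysis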
# NRP1-CendR mod: modulators of CendR peptide binding to NRP-1, primary screen, biochemical, fluorescence polarization, uHTS; Neuropilin-1 (Homo sapiens), O14786; FAM-RPARPAR peptide binding to NRP-1; inhibition, % at 25 µM; 360,000 tested, 0.85% active; AID 602438, 2012;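 active = inhibition or corrected inhibition above about 18%, plus a signal ratio from 0.5 to 1.5, limit read from the data, passing the limit was not always enough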
# Target sequence (O14786 whole entry, looked up): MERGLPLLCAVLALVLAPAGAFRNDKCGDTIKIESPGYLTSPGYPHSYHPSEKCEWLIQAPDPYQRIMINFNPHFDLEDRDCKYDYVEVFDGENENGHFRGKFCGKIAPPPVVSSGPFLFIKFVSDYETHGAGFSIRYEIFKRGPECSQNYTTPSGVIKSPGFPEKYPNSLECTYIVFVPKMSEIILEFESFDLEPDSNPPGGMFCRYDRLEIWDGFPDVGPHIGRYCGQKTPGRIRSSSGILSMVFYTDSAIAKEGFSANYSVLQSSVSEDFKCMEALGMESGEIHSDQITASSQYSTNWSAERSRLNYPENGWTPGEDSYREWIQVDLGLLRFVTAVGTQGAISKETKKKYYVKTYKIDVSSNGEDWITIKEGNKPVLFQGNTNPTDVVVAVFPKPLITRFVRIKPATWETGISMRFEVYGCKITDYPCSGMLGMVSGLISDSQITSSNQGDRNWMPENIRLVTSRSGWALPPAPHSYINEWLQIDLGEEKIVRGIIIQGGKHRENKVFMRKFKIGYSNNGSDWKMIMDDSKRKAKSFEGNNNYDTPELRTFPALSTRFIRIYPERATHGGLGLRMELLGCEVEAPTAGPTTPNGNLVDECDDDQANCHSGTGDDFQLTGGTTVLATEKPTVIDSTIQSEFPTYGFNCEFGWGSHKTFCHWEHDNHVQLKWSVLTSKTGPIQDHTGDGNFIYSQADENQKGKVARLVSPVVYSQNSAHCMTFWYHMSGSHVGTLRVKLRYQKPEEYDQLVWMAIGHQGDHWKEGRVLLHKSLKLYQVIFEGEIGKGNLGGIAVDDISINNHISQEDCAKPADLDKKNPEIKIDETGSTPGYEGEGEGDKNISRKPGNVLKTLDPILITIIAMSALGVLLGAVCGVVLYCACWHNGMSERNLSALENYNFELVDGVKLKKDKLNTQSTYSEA
# Exocytosis inh: LAMP-1 surface exposure blockers, TALL-104 cells – cell-based, flow cytometry, MLPCN library, primary screen. TALL-104 LAMP-1 surface exposure; cells stimulated with thapsigargin and PMA. inhibition, % at 10 µM. 360,000 tested, 0.66% active. AID 651702, 2012;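 active = inhibition above about 55%, limit read from the data; inconclusive = no clear call, values can overlap the other calls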
# ATG4B inh: ATG4B protease inhibitors, primary screen, biochemical, fluorescence, uHTS | Cysteine protease ATG4B (Homo sapiens), Q9Y4P1 | ATG4B cleavage of LC3-PLA2, NBD-HPC fluorescence, 1 h | AID 504462, 2011 | 340,000 tested, 0.51% active | inhibition, % at 8.33 µM; in the data active = inhibition above about 40%
# Arr AP2 block: inhibitors of beta-arrestin/AP2 binding, primary screen, biochemical, GPCR trafficking, flow cytometry | FITC-arrestin peptide / GST-AP2 beads; AP2 beta2 appendage carries R879A mutation | inhibition, % at 10 µM | 340,000 tested, 0.31% active | AID 504490, 2011;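 active = inhibition above a set limit, near 3 SD of compounds lacking own fluorescence, cut at about 54% in these data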;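 note: plate controls were DMSO wells for no effect and 5 µM unlabelled arrestin peptide for full effect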
#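 System: GST-AP2 R879A bound to glutathione beads, E. coli-expressed. Also added: 50 nM FITC-arrestin peptide. Schedule: compound with beads 12 min RT, then probe 1 h RT. Signal: bead flow cytometry, FITC channel. Read-out basis: percent response.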
# Exocytosis CP01: inhibitors of lytic granule exocytosis, confirmation, TALL-104 cells, flow cytometry, Cherry Pick01. LAMP-1 externalization; stimulated with PMA plus thapsigargin. inhibition, % at 10 µM. shares compounds with Exocytosis inh. 1,500 tested, 11% active; in the data active = inhibition above about 60%;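 note: 0% = stimulated vehicle wells and 100% = unstimulated wells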
# * = called active by the depositor; i = inactive; ? = inconclusive; / = not tested or not shown.
SMILES,ABCB6 inh MLPCN,Myeloid diff MLP,NRP1-CendR mod,Exocytosis inh,ATG4B inh,Arr AP2 block,Exocytosis CP01
O=C(COc1ccccc1)Nc1ccccc1Cl,96,i,-6,0,-5,-8,/
CCC1=[N+](CC(=O)c2ccc(C)cc2)CCn2c(C)ccc21,99,i,1,-1,11,5,/
CN1CCc2cccc3c2[C@H]1Cc1ccc(O)c(O)c1-3,101,i,1,84*,-1,17,6
CCCCn1c(=N)n(CC(=O)c2ccc(Br)s2)c2ccccc21,104,i,-1,82*,-6,-1,96*
Cc1ccc(-c2csc3ncn(-n4c(C)ccc4C)c(=O)c23)o1,98,i,2,56*,0,10,-14
CC/C(=N\NC(N)=O)c1ccc(OC)c(OC)c1,99,i,12,3,0,40,/
COc1ccc(CN2CCN(c3ncnc4scc(-c5ccc(F)cc5)c34)CC2)cc1,97,i,-7,60*,-3,-4,1
COc1ccc(C(=O)NC(=S)NNC(=O)c2ccc(O)cc2)cc1[N+](=O)[O-],101,/,2,-8,1,17,/
COc1cccc(CN(C)C(c2ccccc2)c2ccccc2)c1OC,101,i,7,89*,-9,0,-2
CCC(=O)/C=C1/Sc2ccccc2N1CC,99,i,-6,0,-4,3,/
CCOc1ccc(Nc2ccnc3cc(Cl)ccc23)cc1,97,i,-8,0,4,-1,/
CCOC(=O)c1c(NC(=O)c2ccn(CC)n2)sc2c1CCC2,103,i,-3,80*,3,4,-3
CCc1ccc(NC(=O)CSc2nc3ccccc3c(=O)n2CCCN2CCC(C)CC2)cc1,105,i,-4,87*,1,23,17
O=C(NC(=S)NCCN1CCOCC1)c1ccccc1,99,i,-6,5,-1,-6,/
CC(C)C(=O)Nc1ccc(NC(=O)c2cccc3c(Br)cccc23)cc1,97,i,10,-8,6,-9,/
COc1ccc(-c2cc(NC=O)c3ncc(-c4cccc(OC)c4)n3c2)cc1,120,?,-40,63*,/,/,74*
CCCCN1C[C@H](C)[C@@H](CC(=O)NC)C1=O,100,i,2,-5,/,/,/
CCCCCCCCN1C(=O)[C@H](CC(=O)NCCCOCCCC)C[C@@]2(C(=O)OCC)CCCC=C12,96,i,8,76*,/,/,52
NC1=NC(=O)C2(COC(c3ccncc3)OC2)S1 (centres undefined),96,i,-4,0,1,-7,/
COc1ccc(N(CC(=O)NCCSCc2ccc(Cl)cc2)S(C)(=O)=O)cc1Cl,93,i,10,67*,-11,25,0
COc1ccc(CCC(=O)OCC(=O)NCc2ccc3c(c2)OCO3)cc1,95,i,0,-4,-3,-3,/
N#Cc1nc(-c2ccc(OCc3ccccc3)cc2)oc1NCCCn1ccnc1,106,i,20,81*,-14,0,33
COc1ccc(N(CC(=O)NCc2ccccc2OC)S(=O)(=O)c2ccccc2)cc1,102,i,-2,75*,-1,4,-14
CCOC(=O)c1c(CSCc2ccccc2)oc2ccc(O)c(CN(C)C)c12,93,i,-1,85*,14,8,36
CN(C)Cc1c(C(=O)N/N=C/c2cccs2)nnn1-c1nonc1N,91,i,5,-6,1,2,/
SMILES,ABCB6 inh MLPCN,Myeloid diff MLP,NRP1-CendR mod,Exocytosis inh,ATG4B inh,Arr AP2 block,Exocytosis CP01
COC(=O)C1CCN(c2ccc([N+](=O)[O-])cc2)CC1,99,i,3,-2,1,7,/
COc1ccc(OC)c(C2=Nn3c(nnc3C3CCCCC3)SC2)c1,95,i,-13,73*,-11,18,-11
Cc1ccc(Cl)c(OC(=O)Cn2cnc3c2c(=O)n(C)c(=O)n3C)c1,99,i,0,0,-3,-2,/
Clc1ccc(-c2nn3cnnc3s2)c(Cl)c1,92,i,2,1,10,7,/
COc1cccc(-c2cnc3c(NC(C)=O)cc(-c4ccsc4)cn23)c1,96,i,-6,77*,/,/,91*
Cc1cc2nc(-c3ccco3)c(Cc3ccccc3C(F)(F)F)n2c(C)c1Br,119,i,-19,85*,/,/,-12
O=C(OCc1ccccc1)N(CCCCN(CCCNCc1ccccc1)C(=O)OCc1ccccc1)CCCNCc1ccccc1,99,?,0,85*,-7,-2,99*
O=C(COc1ccccc1Br)NCc1ccco1,88,i,3,-2,-1,12,/
CCCN(CC(=O)Nc1ccccc1OC)C(C)C(=O)NC(C)CCc1ccccc1 (centres undefined),102,i,1,70*,-8,3,-5
COc1cccc(CNC(=O)C2CCN(S(=O)(=O)c3ccc(Br)s3)CC2)c1,96,i,15,63*,28,-3,-14
O=C(CCn1c(=S)[nH]c2ccccc2c1=O)Nc1cccc(Cl)c1,90,i,7,-2,-4,-12,/
CCN1C(=O)N[C@@H](c2cccc(C(F)(F)F)c2)[C@@H](C(=O)OC)[C@H]1C,96,i,-12,101*,-10,-5,-12
COC(=O)c1c(NC(=O)c2ccc(C(=O)c3ccccc3)cc2)sc2c1CC(C)(C)NC2(C)C,94,?,-2,67*,/,/,63*
